According to the EternaBench riboswitch data:

How the values were obtained:
MS2 coat protein [1] = test: apparent Kd, MS2 coat protein; higher = weaker binding; RNA-MaP array; theophylline 2 mM where present
Outline: (§1)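 The apparent Kd is the median of filtered binding-curve fits, one per cluster, to green signal normalised to red-channel RNA signal and control-cluster median Fmax. The clusters were on Illumina sequencing chips, and stalled E. coli RNA polymerase had transcribed the designs on them. Titration used SNAP-549-labelled MS2 coat protein from 0.7 or 1.5 nM, doubling to 3 µM, without and then with constant ligand, in 100 mM Tris-HCl pH 7.5, 80 mM KCl, 4 mM MgCl2, BSA, DTT, yeast tRNA and Tween-20.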

MS2 coat protein [2] = test: apparent Kd, MS2 coat protein; higher = weaker binding; RNA-MaP array; tryptophan 2.4 mM where present; conditions: designed as: OFF switch for tryptophan
Outline: as §1

[3] = designed as: OFF switch for theophylline, no ligand
[4] = ligand present: theophylline, designed as: OFF switch for theophylline
[5] = designed as: ON switch for theophylline, no ligand
[6] = ligand present: theophylline, designed as: ON switch for theophylline

Sequence	apparent Kd (MS2 coat protein [1]; [3])	apparent Kd (MS2 coat protein [1]; [4])	apparent Kd (MS2 coat protein [1]; [5])	apparent Kd (MS2 coat protein [1]; [6])	further results
UGACAUUGCUCAGAUACCAGACAUGAGGAUCACCCAUGUGCCAAAACGUACUAAAUAAAUGUCCCUUGGCAGCUGAGCAAUGUCU	12.6 nM	126 nM	–	–	–
UUUGAUAGGACAGAUACCAGCGUGUUGUUGAACAUGAGGAUCACCCAUGUAGUGAUCAAGCGCCCUUGGCAGCUGGUUUGUUAGG	–	–	236 nM	81.7 nM	–
CAUACUUUAGUAUGUAAUGUGGACAGUGAUACCAGAUACGAAAGUAUCCCUUGGCAGCACAACAUGAGGAUCACCCAUGUAUUUU	–	–	19.4 nM	–	–
GAUGAACUAUUUGAUACCAGACUACAUGAGGAUCACCCAUGUGCGCGUCGUCCUCUGCCAGUCCCUUGGCAGCAAAUAGUUUAUC	101 nM	127 nM	–	–	–
AUAAGUAAUGUCUCGUGUAUUAUUACAGAUACCAGACUAUCCUAUGUCCCUUGGCAGCUGGAUUACAUGAGGAUCACCCAUGUGG	43.6 nM	35 nM	–	–	–
ACAUGAGGAUCACCCAUGUGCAGAACGGAUACCAGCGUCCUGGUACGCCCUUGGCAGCCGGACAUGAGGAUCACCCAUGUGUGGA	93.1 nM	406 nM	–	–	–
GGCCGAUGGUGCGAUACCAGCUUGAGUGUACUGGCCAGGUACAUGAGGAUCACCCAUGUAAGCCCUUGGCAGCGCGUCAGAGGCC	–	35.8 nM	–	–	–
UCAUGAGGAUCACCCAUGUGGCGUCUUGAUACCAGACGAGAAGUAGUCCCUUGGCAGCAAAUACAUGAGGAUCACCCAUGUAGGA	38.6 nM	63.7 nM	–	–	–
CGACGAUACCUGGAUACCAGCGACAUGAGGAUCACCCAUGUAUGUGGAUCAGCCAUGAUAUGCCCUUGGCAGCCACCAAAGUCGG	14.9 nM	51.9 nM	–	–	–
AUAAUGGGUUUCGGACUAUCAUGGAAUGAUACCAGAUACUUAGAAAUCCCUUGGCAGCAUGAGGACAUGAGGAUCACCCAUGUAU	57.9 nM	61.5 nM	–	–	–
AGGAAACAACAUGAGGAUCACCCAUGUGAUACCAGUCAAAUAAAAGACCCUUGGCAGCACACAUGACAUGAGGAUCACCCAUGUA	–	–	31.9 nM	77 nM	–
AGUACUCGAACGGAUACCAGCCGGACAUGAGGAUCACCCAUGUCCUACCUCUGUUCGGUUGGCCCUUGGCAGCCGUUCGUGUACA	–	–	99.4 nM	93.3 nM	–
AUAUCAUAGAGUGAUACCAGACUACAUGAGGAUCACCCAUGUGACAUUUAAAUAUCAUUUGUCCCUUGGCAGCACAUUAAGUACA	67.3 nM	65.4 nM	–	–	–
AAUGCUGCCAAGGAUUCCUCAUGAGCAGAUACCAGCUAGGAAACUAGCCCUUGGCAGCUGCAACAUGAGGAUCACCCAUGUAAUA	38.5 nM	26.3 nM	–	–	–
AGACAUGAGGAUCACCCAUGUAGUAUGGAUACCAGAUCCAGAUUUAUCCCUUGGCAGCUGUGGUACAGCGUUGCAACGCUCCUAG	29.3 nM	28.9 nM	–	–	–
AGCGCAGGUCCUGAUACCAGAGACAUGAGGAUCACCCAUGUCCGAUGGUCCUGCCUCAGGCUCCCUUGGCAGCAGGGCUUGUGCU	10.3 nM	20.4 nM	–	–	–
ACGAACGAUAGCGAUACCAGACGUACAUGAGGAUCACCCAUGUUUUGGGUAAGGUUAAUAGUCCCUUGGCAGCGCUUUAAGUUCG	59.6 nM	469 nM	–	–	–
AGUAAUCUAUCAGAUACCAGACCCUCUUUAACAUGAGGAUCACCCAUGUCUAUGUUCUACGUCCCUUGGCAGCUGUAAAUGAUAA	–	–	45.9 nM	20.9 nM	–
GCGAUACAUGAGGAUCACCCAUGUGCAGAUACCAGAGGUGCAUGCCUCCCUUGGCAGCUGCGACGCUCUGGCAUCUUGUGGGAUG	–	–	69.1 nM	71 nM	–
AGCGACAUGCGUGAUACCAGCUACAUGAGGAUCACCCAUGUACGUCAGAAAUGACUGUGUAGCCCUUGGCAGCAUAGUGCAUGUC	32.6 nM	60.7 nM	–	–	–

Sequence	apparent Kd (MS2 coat protein [1]; [3])	apparent Kd (MS2 coat protein [1]; [4])	apparent Kd (MS2 coat protein [1]; [5])	apparent Kd (MS2 coat protein [1]; [6])	further results
AGACAUGAGGAUCACCCAUGUAGUACGGAUACCAGAUCCAGAUGCGUCCCUUGGCAGCUGUGGUACAGCGUUACAUCGCUCGUAG	17.6 nM	17.6 nM	–	–	–
UGAUCCUACAGAGAUACCAGUGCCACUAAAUAACUAAACACAUGAGGAUCACCCAUGUAACACCCUUGGCAGCUCAACUAAAGGG	–	–	27.4 nM	19.2 nM	–
AUAAAUAUAACCGAUACCAGCCUUAUACAUGAGGAUCACCCAUGUUAUGCUUCCUUUCUUGGCCCUUGGCAGCGGAAAUGGGUAA	–	–	57.9 nM	26.4 nM	–
UAUCUUGCGGGCGCCCGCAAGGUUGCGGAUACCAGCGAGAUAAAUCGCCCUUGGCAGCCGAACAUGAGGAUCACCCAUGUCGGAC	–	–	9.99 nM	12.7 nM	–
AUCGUACCUGAUGAUACCAGCAAGUGAUCAUAACAUGAGGAUCACCCAUGUAAUCAGUGAUGCCCUUGGCAGCAUAAUCGAUACA	–	–	178 nM	140 nM	–
ACGUCAUGGAGAACGUGACGACUUAUCGAUACCAGCGAUUGAGAGCGCCCUUGGCAGCGAACAUGAGGAUCACCCAUGUCAAGGG	–	–	29.7 nM	42.1 nM	–
AGCCCUGUGCUAGAUACCAGCUACAUGAGGAUCACCCAUGUGCGUCAAGACUGACUGUGUAGCCCUUGGCAGCUACUCGCAUGUA	12.6 nM	23 nM	–	–	–
AACAUGGGAUUAAAAUAAAUAAUAACUGAUACCAGACUAUAUAAUGUCCCUUGGCAGCAGAUACAUGAGGAUCACCCAUGUAUUA	12.9 nM	23.8 nM	–	–	–
GAUGAACUAUAUGAUACCAGACAACAUGAGGAUCACCCAUGUGUAAGUCGUCCUCUGCCUGUCCCUUGGCAGCGUAUAGUUUAUC	47.6 nM	84 nM	–	–	–
CGGUUUGUGAUGGAUACCAGCAGAGUGACUGUUUAUCCUGACAUGAGGAUCACCCAUGUGUGCCCUUGGCAGCUGUUGUGGGCUG	80.4 nM	80.8 nM	–	–	–
AAUAACAUGAGGAUCACCCAUGUAAAAGAUACCAGAUGCAUGAUGAUCCCUUGGCAGCUUAACGCUGAUUGGAAACAAUCAGCGA	–	–	39 nM	37.6 nM	–
UUAUUUAUAAUUGAUACCAGUUUAAUGGCCGCAAAUCCUGACAUGAGGAUCACCCAUGUAAGCCCUUGGCAGCGGUUAUGGGUUU	21 nM	21.1 nM	–	–	–
ACAUGAGGAUCACCCAUGUAGUGGCACGAUACCAGCUGAUCCCGUGGCCCUUGGCAGCGUCCGGUGUGGUCUGCCGGGAUGGAGC	–	–	23.7 nM	28.4 nM	–
GAAUAUUACAUGAGGAUCACCCAUGUAGAUACCAGCCUUGAUUGUGGCCCUUGGCAGCUACGCCGUGAAUGCCUCAGUUGCUUAC	90.7 nM	31.5 nM	–	–	–
UGUAUGUGAUUUGAUACCAGACCAACUGGUAAUACAUGAGGAUCACCCAUGUAGAUUUGGGUCCCUUGGCAGCAAAUCGCAUACU	–	–	48 nM	11.7 nM	–
UGGUACAUGAGGAUCACCCAUGUGCCGGAUACCAGAGAGCCGGCUCUCCCUUGGCAGCUGGCGCGACAUGAGGAUCACCCAUGUG	25.2 nM	38.4 nM	–	–	–
AACUAAUCACAUGAGGAUCACCCAUGUGAUACCAGCUAAUCCCAAAGCCCUUGGCAGCACCUUUGGGUCCCGGUGUGUUUGAACA	9.6 nM	21.9 nM	–	–	–
GAGCUGAUGUAGGGCGGAUAUCCGUGAGAUACCAGUACAGAAAUGUACCCUUGGCAGCUCUUCCUUACAUGAGGAUCACCCAUGU	19.4 nM	36.1 nM	–	–	–
UAUAUAUAUAUGGAUACCAGCAGAGAAAACGUUUAUCCUAACAUGAGGAUCACCCAUGUAUGCCCUUGGCAGCUGUAUAUAUAUA	24.9 nM	32.4 nM	–	–	–
ACUUCGCAUAGGAAAACUAUGUGAAGAAAUCGAGGACCGGUACGGCCGCCACUCGUCCUCAACAUGAGGAUCACCCAUGUAAUAA	–	–	–	–	apparent Kd (MS2 coat protein [2]; no ligand): 20.1 nM; apparent Kd (MS2 coat protein [2]; ligand present: tryptophan): 37.8 nM
